Screens as filed in PubChem.
WT yeast gro inh = growth inhibition of WT yeast, mitochondrial fusion screen. AID 1362. mitochondrial fusion phenotypic screen, WT strain. inhibition, % at 10 µM. actives 2.1% (n = 190,000); in the data active = inhibition above about 58%; tested in S. cerevisiae
Yeast growth inh = yeast BB579 growth reduction in restrictive medium | S. cerevisiae BB579 growth, OD615, 48 h | inhibition, % at 10 µM | actives 0.51% (n = 140,000);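 active = inhibition above a set limit, 3 SD over the mean compound inhibition, cut at about 44% in these data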
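controls = amphotericin B 10 µg/mL, positive | assay system = DeaD yeast strain BB579 | schedule = 48 h compound exposure at 30 °C after 4 h preincubation | detection = OD615 turbidity measurement | medium = restrictive CSMM-D medium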
Yeast lifespan up = yeast lifespan extension; S. cerevisiae growth with nicotinamide, OD615; deaD strain in restrictive glucose medium; inhibition of the nicotinamide effect, % at 10 µM; actives 0.68% (n = 130,000); AID 775;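 active = inhibition above a set limit, placed 3 SD over the median of all compounds, cut at about 26% in these data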;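 also: 0% = nicotinamide-treated wells and 100% = cells grown without nicotinamide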
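System: DeaD-strain S. cerevisiae / Buffer or medium: CSMM-D, restrictive glucose (dextrose) synthetic minimal medium / Probe or stimulus: nicotinamide, 1.5 mM, co-present with compound / Compound: one concentration, 10 µM, DMSO 0.25% / Incubation: 48 h compound exposure at 30 °C, humidified / Technique: optical density (absorbance) at 615 nm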
KCC2 mod = modulates chloride dependent transport by human KCC2; KCC2 cells, thallium flux FluoZin-2 fluorescence; Q9H2X9; B-score of Tl+ flux slope (higher = more flux/activation; lower = inhibition) at 10 µM; actives 2.2% (n = 190,000);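 active = thallium flux slope and its plate-corrected score both differing from the plate sample mean at a set confidence after two filtering rounds, in either direction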;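 also: slope of fluorescence scaled to starting intensity during 10 to 20 s after thallium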
Target sequence (Q9H2X9 whole entry, looked up): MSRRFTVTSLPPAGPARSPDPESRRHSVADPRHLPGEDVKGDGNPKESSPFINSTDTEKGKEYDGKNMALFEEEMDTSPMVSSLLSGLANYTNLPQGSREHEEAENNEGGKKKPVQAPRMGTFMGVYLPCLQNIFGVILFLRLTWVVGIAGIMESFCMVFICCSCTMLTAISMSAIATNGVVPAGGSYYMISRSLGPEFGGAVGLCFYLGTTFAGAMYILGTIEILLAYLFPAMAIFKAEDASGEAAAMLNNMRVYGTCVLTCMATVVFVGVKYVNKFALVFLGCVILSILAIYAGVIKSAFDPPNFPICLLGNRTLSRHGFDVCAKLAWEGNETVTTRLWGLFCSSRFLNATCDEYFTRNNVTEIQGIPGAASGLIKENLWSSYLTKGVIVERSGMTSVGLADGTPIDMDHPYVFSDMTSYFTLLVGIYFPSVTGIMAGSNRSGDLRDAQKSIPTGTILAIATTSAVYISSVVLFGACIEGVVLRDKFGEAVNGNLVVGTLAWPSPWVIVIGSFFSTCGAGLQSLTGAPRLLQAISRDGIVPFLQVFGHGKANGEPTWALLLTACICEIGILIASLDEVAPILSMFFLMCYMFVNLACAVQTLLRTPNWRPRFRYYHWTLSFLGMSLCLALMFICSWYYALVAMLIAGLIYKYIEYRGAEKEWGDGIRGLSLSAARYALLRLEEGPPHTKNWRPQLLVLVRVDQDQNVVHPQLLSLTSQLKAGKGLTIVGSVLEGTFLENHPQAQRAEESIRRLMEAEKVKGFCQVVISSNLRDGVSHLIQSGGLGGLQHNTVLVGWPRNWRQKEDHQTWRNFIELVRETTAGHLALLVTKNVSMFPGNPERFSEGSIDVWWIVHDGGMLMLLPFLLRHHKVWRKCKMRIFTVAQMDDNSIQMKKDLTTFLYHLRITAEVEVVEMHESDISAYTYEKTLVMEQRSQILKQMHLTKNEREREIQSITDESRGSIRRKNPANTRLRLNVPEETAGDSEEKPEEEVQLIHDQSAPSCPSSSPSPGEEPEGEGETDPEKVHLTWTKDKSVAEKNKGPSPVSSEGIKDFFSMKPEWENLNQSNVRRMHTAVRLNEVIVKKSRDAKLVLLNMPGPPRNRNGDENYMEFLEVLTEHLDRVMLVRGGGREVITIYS
RAM network inh = blocks the yeast RAM network | AID 868 | S. cerevisiae dse1pr::URA3 reporter, 5-FOA growth OD615, 2 d; analog-sensitive cbk1-as2 kinase mutant strain | actives 1.8% (n = 190,000) | inhibition, % at 50 µM;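 active = inhibition above a set limit, 3 SD over mean compound inhibition, cut at about 8.4% in these data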;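 also: 0% = DMSO-only wells with no growth and 100% = 10 µM 1-NA-PP1 full growth; inhibition rescues growth on 5-FOA so higher OD means more RAM inhibition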
KCC2 secondary = KCC2 (human) modulation, secondary assay; shares compounds with KCC2 mod; HEK293-KCC2, thallium flux, FluoZin2 fluorescence; stronger effect = higher value; normalised thallium flux (F/F0 slope) at 10 µM; actives 15% (n = 3,700);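 active = thallium flux slope above the same plate's solvent-only control mean plus 3 SD; inconclusive = the two replicate wells disagree; inactive = no significant difference from solvent-only control wells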
KCC2 bumet counter = thallium flux despite bumetanide block in KCC2 cells, secondary assay 3; AID 1714; normalized thallium flux at 10 µM; HEK293-KCC2 + bumetanide/ouabain, thallium flux FluoZin2; stronger effect = higher value; shares compounds with KCC2 mod; actives 49% (n = 3,700);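 active = thallium entry rate above the same plate's blocked-transporter control wells by more than 3 SD; inconclusive = the two repeat wells disagree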;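 also: raw slope of fluorescence over initial fluorescence between 10 and 20 s after thallium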
KCC2 sec2 = KCC2 (human) modulation, second secondary assay; HEK293-KCC2, thallium flux FluoZin2 fluorescence; actives lie on both sides; F/F0 rise rate, 10–20 s post-thallium; shares compounds with KCC2 mod; actives 23% (n = 3,700); normalized thallium flux at 10 µM;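 active = thallium flux slope more than 3 SD above or below the plate's solvent-only control mean, mostly below; inconclusive = the two repeat wells disagreed; inactive = no significant shift from solvent-only controls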;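 also: raw slope with 0.1% DMSO as baseline and bumetanide as block control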
HEK counter1 = counter-screen for KCC2 modulators: effect in parental HEK293 cells. thallium flux FluoZin2, ouabain; baseline-ratio fluorescence slope, 10–20 s after thallium. thallium flux rate (normalised fluorescence) at 10 µM. AID 1716. actives 46% (n = 3,700). shares compounds with KCC2 mod;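 active = thallium flux rate significantly above the same plate's solvent-only control wells, beyond their mean plus 3 SD; inconclusive = the two replicate wells gave conflicting results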
KCC2 retest ouab = KCC2 (human) modulation, ouabain retest; shares compounds with KCC2 mod; HEK293-KCC2, thallium flux FluoZin2 fluorescence; bidirectional: low = inhibitor, high = activator; raw Tl+ flux slope (below DMSO = inhibition, above = activation) at 10 µM; actives 48% (n = 3,700);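 active = thallium flux slope beyond 3 SD from same-plate DMSO control mean in most replicates, usually higher, sometimes lower; inconclusive = repeat tests gave conflicting results; inactive = no significant difference from controls in most replicates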;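 also: slope of initial-normalized fluorescence between seconds 10 and 20 after thallium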
HEK counter2 = acts in parental HEK cells, second KCC2 counter-screen; AID 1718; shares compounds with KCC2 mod; HEK293 parental, thallium flux FluoZin-2 fluorescence slope; actives 33% (n = 3,700); thallium flux slope at 10 µM;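 active = thallium flux slope above the same plate's solvent-control mean plus 3 SD in both duplicate wells; inconclusive = duplicate wells that disagreed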;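 also: run without ouabain in cells lacking the KCC2 cotransporter; slope of fluorescence scaled to its starting value between 10 and 20 s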
* marks the source's active call; other numbers are inactive results; ? = inconclusive; · = not tested or not shown. In the library only some 5.5% were active in any assay of this set; here they are far more common.

SMILES	WT yeast gro inh	Yeast growth inh	Yeast lifespan up	KCC2 mod	RAM network inh	KCC2 secondary	KCC2 bumet counter	KCC2 sec2	HEK counter1	KCC2 retest ouab	HEK counter2
Cn1c(SCc2c(Cl)cccc2Cl)nnc1-c1cccs1	13	-54	-4	-4.6*	0	0.0076	0.0039	0.027	?	?	0.0093
Cn1c(Cl)c(/C=N/OC(=O)C2CC2)c2ccccc21	49	·	·	-0.4	3	·	·	·	·	·	·
COc1ccc(-c2nc(-c3cccc(C)c3)nc(N3CCN(C)CC3)c2C#N)cc1	45	-64	-13	·	5	·	·	·	·	·	·
O=C(Nc1nc(-c2ccccn2)cs1)C1CC(=O)N(c2ccc3c(c2)OCCO3)C1 (stereo not drawn)	-4	-39	6	-3*	1	0.0072	0.0078	0.029	0.0075	0.018*	0.011*
CCN1/C(=C2\SC(=S)N(Cc3ccccc3)C2=O)Sc2ccccc21	1	-36	-3	-0.45	7	·	·	·	·	·	·
CCc1ccc(C2CC(=O)N(c3cccc(F)c3)C3=C2C(=O)OC3)cc1 (stereo not drawn)	-5	·	·	·	1	·	·	·	·	·	·
S=C(NCC1CC1)N/N=C/c1ccccc1Cl	·	·	·	10*	·	?	0.024*	0.03	0.01*	?	0.0099
COc1ccccc1C(=O)Nc1c2c(nn1-c1cccc(C)c1C)CS(=O)C2 (stereo not drawn)	2	-19	-8	6.7*	0	0.0068	0.0039	0.028	?	0.018	0.0097
CC(C)c1ccc(CNC(=O)C(=O)Nc2nccs2)cc1	8	·	·	12*	3	?	0.019*	0.035	0.019*	?	0.016*
Cc1ccc(C)c(SCC(=O)OCC(=O)NCc2ccccc2)c1	-2	·	·	0.0083	1	·	·	·	·	·	·
Cc1ccc(Cc2cnc(N3C(=N)SC(C)C3=O)s2)cc1 (stereo not drawn)	70	·	·	11*	2	0.012	0.03*	0.035	0.018*	0.03*	0.011
O=C(Cc1ccc(F)cc1)Oc1ccc(C(=S)N2CCCC2)cc1	-8	-32	4	-4.1*	2	?	?	0.022*	?	0.013*	0.012
Cc1c(Cl)cccc1Nc1ccccc1C(=O)O	-14	·	·	4.6*	2	?	0.024*	0.032	0.013*	?	0.011
O=C(Cn1ccc2ccccc2c1=O)NCCC(=O)N1CCN(c2cccc(Cl)c2)CC1	10	-80	1	-2.8*	9.7*	0.0073	0.0066	0.034	0.0073	?	0.011
Cc1ccccc1-n1c(-c2csc3ccccc23)n[nH]c1=S	31	-11	9	15*	2	0.016*	0.045*	0.031	0.015*	0.043*	?
COc1ccccc1NC(=O)c1ccc(NS(=O)(=O)c2cccc3cccnc23)cc1	-21	-37	4	1.8	7	·	·	·	·	·	·
COc1ccc(CNC(=S)N/N=C(/C)c2ccccc2)cc1	·	·	·	5.7*	·	0.0071	0.023*	0.034	0.014*	?	0.016*
CCOC(=O)C1=C(C)Nc2nnnn2C1c1cccnc1 (stereo not drawn)	-2	-27	-2	·	3	0.0066	0.004	0.028	0.0074	0.018	0.01
Cc1ccc(/C=N/n2c(-c3cccnc3)n[nH]c2=S)o1	·	·	·	1.6	·	·	·	·	·	·	·
CN(Cc1ccccc1)S(=O)(=O)c1ccc(OCC(=O)Nc2cccc([N+](=O)[O-])c2)cc1	-14	-12	-1	0.022	3	·	·	·	·	·	·
O=C(N1CCOCC1)n1nnc2ccccc21	-10	20	-13	7.5*	0	0.0066	?	0.027	0.0078	0.019	0.01
Cc1ccccc1-n1c(-c2ccc3ccccc3n2)n[nH]c1=S	·	·	·	11*	·	0.011	0.023*	0.035	?	?	0.013
O=C(Nc1nccs1)c1nc(-c2ccccc2)n(-c2ccccc2)n1	·	-12	-7	5.3*	3	0.012	0.023*	0.032	0.011*	0.023	0.011
N#C/C(=C\c1cn(-c2ccccc2)nc1-c1cccnc1)c1nnc2n1CCCCC2	7	-55	16	·	0	0.0057	0.0047	0.024*	0.0085	?	0.01
COc1ccccc1C(=O)NC(=S)Nc1cc(C(=O)O)ccc1C	-13	·	·	-1.8	2	·	·	·	·	·	·
SMILES	WT yeast gro inh	Yeast growth inh	Yeast lifespan up	KCC2 mod	RAM network inh	KCC2 secondary	KCC2 bumet counter	KCC2 sec2	HEK counter1	KCC2 retest ouab	HEK counter2
Cc1ccc(C)c(N=Nc2ccc(O)c3ncccc23)c1	0	·	·	13*	1	?	0.012*	0.032	0.01*	0.032*	?
COc1ccc(OC)c(NC(=O)C(=O)NNC(=O)C23CC4CC(CC(C4)C2)C3)c1	·	·	·	135*	·	0.044*	0.11*	0.071*	0.1*	0.081*	0.045*
FC(F)Oc1ccc(NC(=S)NCc2cccnc2)cc1	-6	·	·	0.17	1	·	·	·	·	·	·
COC(=O)NNC(=O)COc1ccc2ccccc2c1Br	23	-3	-6	-2.5	3	·	·	·	·	·	·
O=C(O)c1ccc(N2CC3CC(C2)c2cccc(=O)n2C3)c(NC(=S)Nc2ccc(Br)cc2)c1 (stereo not drawn)	54	·	·	0.66	2	·	·	·	·	·	·
Cc1sc(NC(=S)NC(=O)c2ccco2)c(C#N)c1C	12	·	·	22*	4	0.006	0.022*	?	0.023*	0.03*	0.019*
c1ccc(C2[C@H]3CN(CC4CCCCC4)[C@H](c4ccccc4)C34CC2(c2cccnc2)C4)cc1 (stereo partly drawn)	·	·	·	0.32	·	·	·	·	·	·	·
CCOc1ccc2nc(SC3CC(=O)N(c4ccc(OC)cc4OC)C3=O)sc2c1 (stereo not drawn)	25	·	·	5.8*	4	0.007	0.013*	0.035	0.014*	?	0.017*
COc1ccc(/C=N/OCC(=O)NC(c2ccccc2)c2ccccc2)cc1OC	-3	-19	3	-2.4	3	·	·	·	·	·	·
COc1ccc(-c2nnn(CC(=O)N(Cc3ccco3)C(C(=O)NCC3CCCO3)c3ccco3)n2)cc1 (stereo not drawn)	-3	-20	-3	-0.79	-1	·	·	·	·	·	·
O=C(Nc1ccc(OCC(F)(F)C(F)F)cc1)c1ccncc1	2	·	·	-0.15	-1	·	·	·	·	·	·
